The IC50 is the concentration that gives 50% inhibition. Higher therefore signals a need for much substance. In general, Inhibition refers to how much of the control response was suppressed. Lower therefore signals little suppression. What is called inhibition is how much of the control response was suppressed.

For the first assay, the species on record is Homo sapiens. The experiment in a line: (§1) Inhibition of the production of Interleukin-1-beta from human peripheral blood monocytes stimulated with lipopolysaccharide (LPS). The class given is functional. The procedure, abridged:
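Drug in DMSO (1.0 μL) added, 60 min preincubation, then LPS (Salmonella typhimurium; 1.0 μg/mL stock, 20 μL/well). After 20 h, supernatant IL-1β by ELISA; MTT viability on cells.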
On to `O=C(/C=C/c1ccccc1)c1c2ccccc2cc2ccccc12`, for which the IC50 came to 1.41 µM. In turn, `CN(C)c1ccccc1C(=O)/C=C/c1ccccc1` came in with an IC50 of 1.77 µM. This IC50 and that of the molecule before are within 1.5-fold of each other. The same measure, in the same setting: to `COc1cccc(C(=O)/C=C/c2ccccc2)c1OC` belongs 1.67 µM; to `COC(=O)c1ccc(/C=C/C(=O)c2c(OC)cc(OC)cc2OC)cc1`, 1.93 µM; to `COc1cc(OC)c(C(=O)/C=C/c2nccn2C)c(OC)c1`, 3.8 µM. The same measure, in the same setting: next, `O=C(/C=C/c1ccccc1)c1ccccc1O` [2'-HYDROXYCHALCONE]: 4.3 µM. The same measure, in the same setting: to `COc1cc(OC)c(C(=O)/C=C/c2ccc(C(=O)Nc3ccccc3)cc2)c(OC)c1` belongs 0.803 µM; to `Cc1cc(C)c(C(=O)/C=C/c2ccccc2)c(C)c1`, 6.5 µM. `COc1ccc(C(=O)/C=C/c2ccccc2)c(OC)c1OC` yielded an IC50 of 1.71 µM.

`O=C(/C=C/c1ccccc1)c1ccccc1Br`: the IC50 is 1.66 µM. `COc1cc(OC)c(C(=O)/C=C/c2ccc(C(N)=O)cc2)c(OC)c1` displayed an IC50 of 1.79 µM.

Molecule `O=C(/C=C/c1ccccc1)c1ccccc1C(F)(F)F` showed an IC50 of 0.748 µM. Turning to `COc1cc(OC)c(C(=O)/C=C/c2cnccn2)c(OC)c1`, the IC50 turned out to be 0.693 µM. Turning to `COc1cc(OC)c(C(=O)/C=C/c2ccncc2)c(OC)c1`, the IC50 stood at 0.592 µM. With `COc1cc(OC)c(C(=O)/C=C/c2ccc(C(=O)Nc3nccs3)cc2)c(OC)c1`, the IC50 stood at 0.355 µM. Regarding `O=C(/C=C/c1ccccc1)c1ccc(O)cc1` [4'-HYDROXYCHALCONE], the IC50 was found to be 6.13 µM.

Take `COc1cccc(/C=C/C(=O)c2c(OC)cc(OC)cc2OC)c1`: half-maximal inhibition (IC50) required 1.8 µM. Still for that read-out and setting: to `O=C(/C=C/c1ccccc1)c1ccccc1[N+](=O)[O-]` belongs 1.52 µM; to `COc1cc(OC)c(C(=O)/C=C/c2ccccn2)c(OC)c1`, 0.596 µM; to `COc1cccc(OC)c1C(=O)/C=C/c1ccccc1`, 1.15 µM. With `O=C(/C=C/c1ccccc1)c1ccccc1` [CHALCONE], it took 6.28 µM to reach half-maximal inhibition (IC50).

Consider `CN(C)C(=O)c1ccccc1C(=O)/C=C/c1ccccc1`, for which it took 5.5 µM to reach half-maximal inhibition (IC50). The molecule `COc1cc(OC)c(C(=O)/C=C/c2ccc(C(=O)Nc3cccnc3)cc2)c(OC)c1` returned an IC50 of 0.793 µM. On the same count and under the same terms, to `O=C(/C=C/c1ccccc1)c1c(Cl)cccc1Cl` belongs 1.08 µM. Turning to `O=C(/C=C/c1ccccc1)c1cccs1`, the IC50 came out at 5.75 µM. In turn, `COc1cc(OC)c(C(=O)/C=C/c2ccnc3ccccc23)c(OC)c1` registered an IC50 of 0.311 µM. Still for that read-out and setting: to `O=C(/C=C/c1ccccc1)c1ccccc1OCc1ccccc1` belongs 2.23 µM; to `COc1cc(OC)c(C(=O)/C=C/c2ccc(C(=O)N(C)c3nccs3)cc2)c(OC)c1`, 1.01 µM; to `COc1cc(OC)c(C(=O)/C=C/c2cccc(C(=O)Nc3ccccc3)c2)c(OC)c1`, 0.577 µM. Still for that read-out and setting: next, `COc1cc(OC)c(C(=O)/C=C/c2cccc(C(=O)Nc3nccs3)c2)c(OC)c1`: 0.503 µM; `COc1cc(OC)c(C(O)/C=C/c2ccccc2)c(OC)c1` (configuration not stated): 5.4 µM; `O=C(/C=C/c1ccccc1)c1ccccn1`: 6.2 µM.

Take `CCOc1ccccc1C(=O)/C=C/c1ccncc1`: the IC50 was found to be 1.65 µM. Same read-out and setting: next, `COC(=O)c1ccccc1C(=O)/C=C/c1ccccc1`: 1.95 µM. Still for that read-out and setting: next, `COc1cc(C(=O)/C=C/c2ccccc2)cc(OC)c1OC`: 1.84 µM. The same measure, in the same setting: to `COc1cc(OC)c(C(=O)/C=C/c2cccnc2)c(OC)c1` belongs 1.33 µM; to `CC(=O)Nc1ccccc1C(=O)/C=C/c1ccccc1`, 1.73 µM. In turn, `COc1cc(OC)c(C(=O)/C=C/c2cccc(C(=O)Nc3cccnc3)c2)c(OC)c1` gave an IC50 of 1.63 µM. Still for that read-out and setting: next, `COc1cc(OC)c(C(=O)/C(C)=C/c2ccccc2)c(OC)c1`: 5.17 µM; `COC(=O)c1ccccc1C(=O)/C=C/c1ccc(C(=O)Nc2nccs2)cc1`: 2.03 µM; `COc1ccc(/C=C/C(=O)c2ccccc2)cc1OC`: 2.33 µM. Same read-out and setting: next, `COc1cc(OC)c(C(=O)/C=C/c2cccc(C(=O)O)c2)c(OC)c1`: 6.76 µM; `CCOc1ccccc1C(=O)/C=C/c1ccccc1`: 0.609 µM. In turn, `COc1cccc(/C=C/C(=O)c2ccccc2)c1OC` registered an IC50 of 2 µM. Regarding `O=C(/C=C/c1ccccc1)c1ccccc1NS(=O)(=O)C(F)(F)F`, the IC50 was 5.85 µM.

`COc1cc(OC)c(C(=O)/C=C/c2ccc(C(=O)N(C)C)cc2)c(OC)c1` gave an IC50 of 2.8 µM.

Turning to `COc1cc(OC)c(C(=O)/C=C/c2c(F)cccc2F)c(OC)c1`, half-maximal inhibition (IC50) was put at 1.29 µM. This IC50 lies about 2.2-fold lower than the previous one. The same measure, in the same setting: next, `COc1cc(OC)c(C(=O)/C=C/c2ccc(C(=O)O)cc2)c(OC)c1`: 6.23 µM; `COC(=O)c1cccc(/C=C/C(=O)c2c(OC)cc(OC)cc2OC)c1`: 1.65 µM; `COc1ccccc1C(=O)/C=C/c1ccccc1`: 2.23 µM.

The species named for the next assay is Homo sapiens. As to the kind of experiment: Inhibition of the production of Interleukin-1-beta from human peripheral blood monocytes stimulated with lipopolysaccharide (LPS). The class given is functional. The procedure, abridged:
(§2)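 Human monocytes elutriated from whole blood, 2×10^6 cells/well in RPMI 1640 + 5% FBS. Drug in DMSO (1.0 μL) added, 60 min preincubation, then LPS (Salmonella typhimurium; 1.0 μg/mL stock, 20 μL/well). After 20 h, supernatant IL-1β by ELISA; MTT viability on cells.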
`COc1cc(OC)c(C(=O)/C=C/c2ccccc2)c(OC)c1` registered an IC50 of 1.25 µM.

A further assay is filed under the species Homo sapiens. The description is as §1. The assay is classed as functional. The method in brief:
as §2
Consider `COc1cc(OC)c(C(/C=C/c2ccccc2)=N/O)c(OC)c1`, for which the Inhibition is 34%.

The species entered for another assay is Homo sapiens. As to the kind of experiment: (§3) Inhibition of the production of Interleukin-1-beta from human peripheral blood monocytes stimulated with lipopolysaccharide (LPS) at 10 uM. The class given is functional. The method in brief: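 Elutriated human monocytes in RPMI 1640 + 5% FBS, drug added in DMSO 60 min before LPS (Salmonella typhimurium). Tested at 10 μM, the highest concentration assayed. After 20 h, supernatant IL-1β measured by ELISA in duplicate; percent inhibition vs control; MTT viability checked.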
As to `COc1cc(OC)c(C/C=C/c2ccccc2)c(OC)c1`, at 10 µM the inhibition was 0%. Regarding `CS(=O)(=O)Nc1ccccc1C(=O)/C=C/c1ccccc1`, testing at 10 µM gave an inhibition of 0%. On the same count and under the same terms, next, `COc1cc(OC)c(NC(=O)/C=C/c2ccccc2)c(OC)c1`: 0%; `COc1cc(OC)c(C(=O)CCc2ccccc2)c(OC)c1`: 0%; `COc1cc(C(=O)/C=C/c2ccc(N(C)C)cc2)cc(OC)c1OC`: 0%. Same read-out and setting: next, `O=C(Nc1nccs1)c1ccc(/C=C/C(=O)c2ccccc2C(=O)O)cc1`: 22%; `COc1cc(OC)c(C(=O)NCc2ccccc2)c(OC)c1`: 0%; `COc1cc(OC)c(C(=O)c2ccc(-c3ccccc3)cc2)c(OC)c1`: 26%.

For another assay, the species on record is Homo sapiens. The description is as §3. The assay is classed as functional.
With `CCOc1ccc(C(=O)/C=C/c2ccccc2)cc1`, the inhibition at 10 µM is 15%.

For `COc1cc(OC)c(C(=O)/C=C(\C)c2ccccc2)c(OC)c1`, the inhibition at 10 µM was determined as 0%. On to `COc1cc(OC)c(C(=O)C=C(c2ccccc2)c2ccccc2)c(OC)c1`, for which 10 µM produced 0% inhibition.

In turn, `COc1ccc(C(=O)/C=C/c2ccccc2)cc1` [4'-METHOXYCHALCONE] came in with an inhibition at 10 µM of 29%. As for `O=C(O)c1ccccc1C(=O)/C=C/c1ccccc1`, the inhibition at 10 µM came to 37%. The same measure, in the same setting: to `COC(=O)c1ccc(C(=O)/C=C/c2ccccc2)cc1` belongs 5%; to `O=C(/C=C/c1ccccc1)c1ccc([N+](=O)[O-])cc1`, 0%. With `COc1ccc(C(=O)/C=C/c2ccccc2)cc1OC` [3',4'-DIMETHOXYCHALCONE], at 10 µM the inhibition was 44%.

The next assay relates to Mus musculus. As to the kind of experiment: In vivo activity expressed as percentage survival at 600 mg/kg in mouse septic shock model. The assay is classed as functional. The method in brief:
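Female C57Bl/6 mice (18–20 g), groups of 10, given LPS ip (E. coli 0127:B8, in 0.9% saline, 40 mg/kg). Compound in 0.25% methylcellulose (beadmilled 60 min) dosed orally by gavage 20 min later (0.1 mL/g), then every 4 h for 24 h; vehicle controls. Deaths recorded over 3 days; percent survival, χ² at p<0.05, mean of three experiments.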
`COc1cc(OC)c(C(=O)/C=C/c2ccc(C(=O)Nc3nccs3)cc2)c(OC)c1` gave a survival at 600 mg/kg of 55%.

Molecule `COc1cc(OC)c(C(=O)/C=C/c2ccc(C(=O)Nc3cccnc3)cc2)c(OC)c1` displayed a survival at 600 mg/kg of 50%.

For the molecule `COC(=O)c1ccccc1C(=O)/C=C/c1ccccc1`, the survival at 600 mg/kg came out at 20%. Same read-out and setting: to `COC(=O)c1ccccc1C(=O)/C=C/c1ccc(C(=O)Nc2nccs2)cc1` belongs 30%.
